Experiment [1] deals with Candida albicans. The experiment can be described thus: Antifungal activity against Candida albicans in yeast extract-peptone-glucose medium at 450 ug/ml after 48 hrs by disc diffusion assay. The format is functional. The following applies: read-out: DIZ. In short, it runs like this: (§1)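 C. albicans cells at a set number were spread on YEPD agar, either plain or containing the cell-wall disruptant named in the line (SDS, Congo red or calcofluor white). Compound solution, or the reference solvent as control, was spotted onto 0.5 cm discs placed on the lawn. Plates were incubated at 30 °C and the inhibition zone diameter was measured.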
In general terms: A growth-free zone around the sample is the usual read-out of agar diffusion tests.

For experiment [2], the system named is Candida albicans. The experiment can be described thus: Antifungal activity against Candida albicans in yeast extract-peptone-glucose medium at 450 ug/ml after 48 hrs by disc diffusion assay in presence of 150 ug/ml of congo red. The format is functional. In short, it runs like this: as §1
The subject of experiment [3] is Candida albicans. The experiment can be described thus: Antifungal activity against Candida albicans in yeast extract-peptone-glucose medium at 450 ug/ml after 48 hrs by disc diffusion assay in presence of 100 ug/ml of calcofluor white. The format is functional. In short, it runs like this:
as §1

Experiment [4] concerns Candida albicans. The experiment can be described thus: Antifungal activity against Candida albicans in yeast extract-peptone-glucose medium at 450 ug/ml after 48 hrs by disc diffusion assay in presence of […]. The format is functional. In short, it runs like this: (§2)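 This is a C. albicans disc diffusion on YEPD agar containing rhodamine 6G, a substrate of the Cdr1p/Cdr2p ATP-dependent efflux pumps, to test for enhanced R6G toxicity. A set number of cells was spread, and 0.5 cm discs were spotted with compound solution or reference solvent. Plates were incubated at 30 °C and the zone diameter was measured.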

In experiment [5] the test system is Candida albicans. The experiment in a line: Antifungal activity against Candida albicans in yeast extract-peptone-glucose medium at 450 ug/ml after 48 hrs by disc diffusion assay in presence of 0.01% of sodium dodecylsulphate. The format is functional. The following applies: read-out: DIZ. In short, it runs like this:
as §1

Experiment [6] relates to Escherichia coli. The experiment in a line: Antibacterial activity against Escherichia coli harboring ampicillin-resistance gene encoding plasmid at 450 ug/ml after 24 hrs by disc diffusion assay. The format is functional. The following applies: read-out: DIZ. In short, it runs like this: (§3)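 Disc diffusion used an E. coli strain carrying a plasmid that encodes an ampicillin-resistance gene. Inhibition zone diameters were recorded and compared against the corresponding solvent controls.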

Experiment [7] deals with Candida albicans. The experiment in a line: Antifungal activity against Candida albicans in synthetic dextrose minimal medium after 48 hrs by ELISA based serial dilution method. On the technique in general: An ELISA detects its analyte on a solid surface through an enzyme-linked reagent.
Experiment [8] has as its system Candida albicans. The experiment in a line: Antifungal activity against Candida albicans in yeast extract-peptone-glucose medium at 375 ug/ml after 48 hrs by disc diffusion assay in presence of rhodamine 6G.
Experiment [9] deals with Candida albicans. The experiment can be described thus: Antifungal activity against Candida albicans in yeast extract-peptone-glucose medium at 375 ug/ml after 48 hrs by disc diffusion assay in presence of 0.01% of sodium dodecylsulphate. The format is functional. As to conditions: read-out: DIZ. In short, it runs like this: as §1
The test system of experiment [10] is Candida albicans. The experiment can be described thus: Antifungal activity against Candida albicans in yeast extract-peptone-glucose medium at 375 ug/ml after 48 hrs by disc diffusion assay in presence of 150 ug/ml of congo red. The format is functional. In short, it runs like this: as §1
Experiment [11] deals with Candida albicans. The experiment can be described thus: Antifungal activity against Candida albicans in yeast extract-peptone-glucose medium at 375 ug/ml after 48 hrs by disc diffusion assay. The format is functional. As to conditions: read-out: DIZ. In short, it runs like this: as §1
For experiment [12], the system named is Escherichia coli. The experiment can be described thus: Antibacterial activity against Escherichia coli harboring ampicillin-resistance gene encoding plasmid at 375 ug/ml after 24 hrs by disc diffusion assay. The format is functional. As to conditions: read-out: DIZ. In short, it runs like this:
as §3

The test system of experiment [13] is Candida albicans. The experiment in a line: Antifungal activity against Candida albicans in yeast extract-peptone-glucose medium at 375 ug/ml after 48 hrs by disc diffusion assay in presence of 100 ug/ml of calcofluor white. The format is functional. In short, it runs like this:
as §1

The test system of experiment [14] is Candida albicans. The experiment can be described thus: Antifungal activity against Candida albicans in yeast extract-peptone-glucose medium at 238 ug/ml after 48 hrs by disc diffusion assay in presence of 150 ug/ml of congo red. The format is functional. In short, it runs like this: as §1
Experiment [15] has as its system Candida albicans. The experiment can be described thus: Antifungal activity against Candida albicans in yeast extract-peptone-glucose medium at 238 ug/ml after 48 hrs by disc diffusion assay. As to conditions: read-out: DIZ. The format is functional. In short, it runs like this: as §1
Experiment [16] has as its system Escherichia coli. The experiment can be described thus: Antibacterial activity against Escherichia coli harboring ampicillin-resistance gene encoding plasmid at 238 ug/ml after 24 hrs by disc diffusion assay. The format is functional. As to conditions: read-out: DIZ. In short, it runs like this: as §3
In experiment [17] the test system is Candida albicans. The experiment can be described thus: Antifungal activity against Candida albicans in yeast extract-peptone-glucose medium at 238 ug/ml after 48 hrs by disc diffusion assay in presence of 0.01% of sodium dodecylsulphate. The following applies: read-out: DIZ. The format is functional. In short, it runs like this: as §1
The subject of experiment [18] is Candida albicans. The experiment can be described thus: Antifungal activity against Candida albicans in yeast extract-peptone-glucose medium at 238 ug/ml after 48 hrs by disc diffusion assay in presence of […]. The format is functional. In short, it runs like this: as §2
Experiment [19] has as its system Candida albicans. The experiment in a line: Antifungal activity against Candida albicans in yeast extract-peptone-glucose medium at 545 ug/ml after 48 hrs by disc diffusion assay in presence of 150 ug/ml of congo red. The format is functional. In short, it runs like this:
(§4)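 C. albicans cells were spread at a set number over YEPD agar containing the additive named in the line. Discs 0.5 cm across were placed on the lawn and spotted with test compound solution or reference solvent. Plates were incubated at 30 °C. The inhibition zone diameter was measured in mm and compared with the solvent-control disc.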

Experiment [20] relates to Escherichia coli. The experiment can be described thus: Antibacterial activity against Escherichia coli harboring ampicillin-resistance gene encoding plasmid at 545 ug/ml after 24 hrs by disc diffusion assay. As to conditions: read-out: DIZ. The format is functional. In short, it runs like this: as §3
In experiment [21] the test system is Candida albicans. The experiment can be described thus: Antifungal activity against Candida albicans in yeast extract-peptone-glucose medium at 545 ug/ml after 48 hrs by disc diffusion assay in presence of 0.01% of sodium dodecylsulphate. The following applies: read-out: DIZ. The format is functional. In short, it runs like this:
as §1

Experiment [22] relates to Candida albicans. The experiment can be described thus: Antifungal activity against Candida albicans in yeast extract-peptone-glucose medium at 545 ug/ml after 48 hrs by disc diffusion assay in presence of 150 ug/ml of rhodamine 6G. The format is functional. In short, it runs like this:
as §4

Experiment [23] deals with Candida albicans. The experiment can be described thus: Antifungal activity against Candida albicans in yeast extract-peptone-glucose medium at 545 ug/ml after 48 hrs by disc diffusion assay in presence of 100 ug/ml of calcofluor white. The format is functional. In short, it runs like this: as §4
In experiment [24] the test system is Candida albicans. The experiment can be described thus: Antifungal activity against Candida albicans in yeast extract-peptone-glucose medium at 545 ug/ml after 48 hrs by disc diffusion assay. The format is functional. The following applies: read-out: DIZ. In short, it runs like this:
as §1

Here are results for four compounds from ChEMBL document CHEMBL1777792, “Synthesis and evaluation of indole-based new scaffolds for antimicrobial activities--identification of promising candidates” (Bioorg Med Chem Lett, 2011).

The structures appear in SMILES notation.

The term IC50 denotes the concentration that gives 50% inhibition. A high value points to lower potency.

On to `O=C(C(=O)N1CCCCC1)c1cn(CCCCCn2cc(C(=O)C(=O)N3CCCCC3)c3ccccc32)c2ccccc12`, for which the figures for the zone of inhibition at 450 µg/mL with Candida albicans [1], in the experiment on Candida albicans [5] and in the experiment with Escherichia coli [6] were 6 mm, 6.5 mm and 8.5 mm, respectively. For the same compound, the “diameter of the inhibition zone (DIZ)” value in the experiment on Candida albicans [2] is 7 mm; in the experiment with Candida albicans [3] it was 6.5 mm; in the experiment on Candida albicans [4], 6.5 mm.
On to `O=C(C(=O)N1CCOCC1)c1cn(CCCCCn2cc(C(=O)C(=O)N3CCOCC3)c3ccccc32)c2ccccc12`, for which, in the experiment on Candida albicans [7], the IC50 stood at 340 µM. Also, the “diameter of the inhibition zone (DIZ)” value is 8 mm with Candida albicans [8], 7 mm in the experiment with Candida albicans [10] and 7.5 mm in the experiment on Candida albicans [13]. Further, the zone of inhibition at 375 µg/mL with Candida albicans [9] was determined as 7 mm; in the experiment on Candida albicans [11] it was 7.5 mm; in the experiment with Escherichia coli [12], 8.5 mm.
On to `O=C(C(=O)N1CCCCC1)c1cn(CCCCCCn2cc(C(=O)C(=O)N3CCCCC3)c3ccccc32)c2ccccc12`, for which the “diameter of the inhibition zone (DIZ)” value in the experiment with Candida albicans [14] amounted to 6 mm; in the experiment with Candida albicans [18], 5.5 mm. Moreover, the zone of inhibition at 238 µg/mL in the experiment on Candida albicans [15] is 6.5 mm; in the experiment with Escherichia coli [16] it was 7.5 mm; in the experiment with Candida albicans [17] it was 6.5 mm.
For `O=C(C(=O)N1CCCC1)c1cn(CCCCCCn2cc(C(=O)C(=O)N3CCCC3)c3ccccc32)c2ccccc12`, the “diameter of the inhibition zone (DIZ)” value in the experiment on Candida albicans [19] is given as 10.5 mm; in the experiment on Candida albicans [22], 12.5 mm; in the experiment with Candida albicans [23], 11 mm. Besides, the zone of inhibition at 545 µg/mL came out at 11.5 mm in the experiment on Escherichia coli [20], 15.5 mm in the experiment with Candida albicans [21] and 14.5 mm in the experiment on Candida albicans [24].
